The source made the active and inactive calls. The rule behind the calls is not given here.

Experimental findings from ChEMBL document CHEMBL1781995, “Acenaphtho[1,2-b]pyrrole-based selective fibroblast growth factor receptors 1 (FGFR1) inhibitors: design, synthesis, and biological activity” (J Med Chem, 2011) are described below.

One test concerns the target T1, Ephrin type-B receptor 2 (Homo sapiens, UniProt P29323).
T1 sequence (P29323 whole entry): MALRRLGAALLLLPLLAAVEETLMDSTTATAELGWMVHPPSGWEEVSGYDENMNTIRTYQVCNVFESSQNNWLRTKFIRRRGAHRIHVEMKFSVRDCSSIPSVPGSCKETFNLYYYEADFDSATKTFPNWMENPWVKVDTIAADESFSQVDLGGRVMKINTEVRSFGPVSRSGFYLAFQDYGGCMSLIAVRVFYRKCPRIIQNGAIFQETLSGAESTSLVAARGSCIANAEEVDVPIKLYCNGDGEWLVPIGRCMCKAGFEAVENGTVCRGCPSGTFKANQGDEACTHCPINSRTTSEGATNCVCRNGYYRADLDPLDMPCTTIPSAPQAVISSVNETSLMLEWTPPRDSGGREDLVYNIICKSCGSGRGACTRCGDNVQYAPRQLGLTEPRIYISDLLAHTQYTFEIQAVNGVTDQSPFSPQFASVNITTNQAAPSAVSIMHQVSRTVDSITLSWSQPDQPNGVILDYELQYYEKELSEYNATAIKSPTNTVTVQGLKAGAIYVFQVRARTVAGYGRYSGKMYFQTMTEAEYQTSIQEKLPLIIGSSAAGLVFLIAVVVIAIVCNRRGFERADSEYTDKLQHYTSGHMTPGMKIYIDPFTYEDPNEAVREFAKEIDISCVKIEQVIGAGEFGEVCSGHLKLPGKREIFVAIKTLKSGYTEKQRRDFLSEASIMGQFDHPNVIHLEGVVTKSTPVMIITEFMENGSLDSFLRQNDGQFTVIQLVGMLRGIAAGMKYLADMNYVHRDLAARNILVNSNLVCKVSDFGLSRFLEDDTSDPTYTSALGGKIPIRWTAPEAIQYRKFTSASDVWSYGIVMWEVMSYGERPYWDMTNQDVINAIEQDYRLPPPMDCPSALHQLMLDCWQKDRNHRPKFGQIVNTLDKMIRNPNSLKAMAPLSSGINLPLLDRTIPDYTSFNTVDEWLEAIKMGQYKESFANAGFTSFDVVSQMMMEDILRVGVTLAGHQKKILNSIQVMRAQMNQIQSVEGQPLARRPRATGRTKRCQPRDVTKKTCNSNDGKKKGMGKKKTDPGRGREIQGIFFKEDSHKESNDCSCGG
Description: Inhibition of EphB2 expressed in Bac-to-Bac Baculovirus expression system using poly(Glu-Tyr)4:1 as substrate after 60 mins by ELISA. The essentials: (§1)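 Wells precoated with 20 μg/mL poly(Glu,Tyr)4:1. Detected with PY99 anti-phosphotyrosine, then HRP anti-mouse IgG and o-phenylenediamine/H2O2; stopped with H2SO4, A490. Duplicates per concentration; IC50 from inhibition curves, at least three independent tests.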
A general note: In an ELISA, binding on a coated surface is turned into a signal by an enzyme label.

The target in test [1] is Platelet-derived growth factor receptor beta (Homo sapiens, UniProt P09619). Description: Inhibition of PDGFRbeta using poly(Glu-Tyr)4:1 as substrate after 60 mins by ELISA. The procedure, abridged: as §1
Test [2] has as its target T2, Fibroblast growth factor receptor 1 (Homo sapiens, UniProt P11362). Kind of test: Inhibition of FGFR1 in human BxPC3 cells assessed as reduction of Erk1/2 phosphorylation at 10 uM after 12 hrs by Western blot analysis. The format is cell-based. The settings on record: BXPC-3. The essentials: (§2)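 BxPC3 cells plated at 3 × 10^5 per well, serum-starved 24 h, then treated 12 h with compound (1.25, 2.5, 5, 10 μM). Whole-cell lysates run on 10% SDS-PAGE and immunoblotted for phospho-FGFR1 (Tyr653/654), phospho-Erk1/2 (T202/Y204), phospho-Akt and totals, with GAPDH loading control.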
Target sequence in this assay (P11362 22-822 limits assumed): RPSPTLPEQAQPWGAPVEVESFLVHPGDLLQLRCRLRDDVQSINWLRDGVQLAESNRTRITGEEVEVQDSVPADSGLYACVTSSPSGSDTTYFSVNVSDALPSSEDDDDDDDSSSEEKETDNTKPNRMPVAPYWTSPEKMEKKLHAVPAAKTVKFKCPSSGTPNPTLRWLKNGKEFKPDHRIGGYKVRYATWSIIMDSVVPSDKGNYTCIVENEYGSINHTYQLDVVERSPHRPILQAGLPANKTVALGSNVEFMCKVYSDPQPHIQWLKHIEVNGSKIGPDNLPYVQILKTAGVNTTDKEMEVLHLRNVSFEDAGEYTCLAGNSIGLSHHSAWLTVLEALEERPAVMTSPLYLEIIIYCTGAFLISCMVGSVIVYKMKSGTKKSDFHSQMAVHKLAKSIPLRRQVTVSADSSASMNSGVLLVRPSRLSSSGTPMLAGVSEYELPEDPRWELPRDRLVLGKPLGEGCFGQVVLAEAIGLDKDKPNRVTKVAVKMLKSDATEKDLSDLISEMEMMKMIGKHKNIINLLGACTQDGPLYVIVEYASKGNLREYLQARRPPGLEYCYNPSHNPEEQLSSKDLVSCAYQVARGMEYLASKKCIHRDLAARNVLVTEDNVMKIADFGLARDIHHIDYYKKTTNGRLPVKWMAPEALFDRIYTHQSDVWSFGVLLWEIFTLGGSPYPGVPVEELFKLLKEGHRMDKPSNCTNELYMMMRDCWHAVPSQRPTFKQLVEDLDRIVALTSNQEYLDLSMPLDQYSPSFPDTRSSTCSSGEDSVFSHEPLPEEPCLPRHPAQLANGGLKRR

The target of test [3] is Mast/stem cell growth factor receptor Kit (Homo sapiens, UniProt P10721). Description: Inhibition of c-kit expressed in Bac-to-Bac Baculovirus expression system using poly(Glu-Tyr)4:1 as substrate after 60 mins by ELISA. The essentials:
as §1

The target in test [4] is Insulin-like growth factor 1 receptor (Homo sapiens, UniProt P08069). Description: Inhibition of IGF1R expressed in Bac-to-Bac Baculovirus expression system using poly(Glu-Tyr)4:1 as substrate after 60 mins by ELISA. The essentials: as §1
Test [5] deals with Vascular endothelial growth factor receptor 2 (Homo sapiens, UniProt P35968). Description: Inhibition of VEGFR2 expressed in Bac-to-Bac Baculovirus expression system using poly(Glu-Tyr)4:1 as substrate after 60 mins by ELISA. The procedure, abridged: as §1
The target in a further test is Ephrin type-A receptor 2 (Homo sapiens, UniProt P29317). Kind of test: Inhibition of EphA2 expressed in Bac-to-Bac Baculovirus expression system using poly(Glu-Tyr)4:1 as substrate after 60 mins by ELISA. The procedure, abridged:
as §1

A further test has as its system BXPC-3. Description: Antiproliferative activity against human BxPC3 cells expressing FGFR after 72 hrs by SRB assay. Format: functional, cell-based. The settings on record: BXPC-3, 72 h. The essentials: (§3)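 Cells seeded and grown 24 h, then exposed to increasing compound concentrations for 72 h without medium change. Fixed with cold 10% TCA 1 h at 4 °C, stained 15 min with 4 mg/mL SRB in 1% acetic acid, rinsed, dye dissolved in 10 mM Tris base, A515 read. Inhibition = (1 − A515treated/A515control)×100; IC50 by Logit method from at least three independent tests.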

Test [6] concerns the target Proto-oncogene tyrosine-protein kinase Src (Homo sapiens, UniProt P12931). Kind of test: Inhibition of c-Src expressed in Bac-to-Bac Baculovirus expression system using poly(Glu-Tyr)4:1 as substrate after 60 mins by ELISA. The procedure, abridged:
as §1

Test [7] has as its target Fibroblast growth factor receptor 3 (Homo sapiens, UniProt P22607). Kind of test: Inhibition of FGFR3 using poly(Glu-Tyr)4:1 as substrate after 60 mins by ELISA. The essentials:
as §1

For test [8], the target named is Macrophage-stimulating protein receptor (Homo sapiens, UniProt Q04912). Kind of test: Inhibition of RON expressed in Bac-to-Bac Baculovirus expression system using poly(Glu-Tyr)4:1 as substrate after 60 mins by ELISA. The essentials:
as §1

Test [9] addresses Fibroblast growth factor receptor 4 (Homo sapiens, UniProt P22455). Kind of test: Inhibition of FGFR4 using poly(Glu-Tyr)4:1 as substrate after 60 mins by ELISA. The procedure, abridged:
as §1

In the next test the test system is WI-38. Description: Antiproliferative activity against human WI38 cells expressing FGFR after 72 hrs by SRB assay. Format: cell-based. The note with it: WI-38, 72 h. The essentials: as §3
A general note: In SRB staining, fixed cells bind dye roughly in proportion to their protein.

Test [10] deals with Proto-oncogene tyrosine-protein kinase receptor Ret (Homo sapiens, UniProt P07949). Description: Inhibition of RET expressed in Bac-to-Bac Baculovirus expression system using poly(Glu-Tyr)4:1 as substrate after 60 mins by ELISA. The essentials:
as §1

The target in test [11] is Tyrosine-protein kinase ABL1 (Homo sapiens, UniProt P00519). Description: Inhibition of Abl using poly(Glu-Tyr)4:1 as substrate after 60 mins by ELISA. The procedure, abridged:
as §1

The target of test [12] is T2, Fibroblast growth factor receptor 1. Kind of test: Inhibition of FGFR1 in human BxPC3 cells assessed as reduction of Akt phosphorylation at 10 uM after 12 hrs by Western blot analysis. The format is cell-based. The note with it: BXPC-3. The essentials: as §2
Target sequence in this assay (P11362 22-822 limits assumed): as above
For orientation: In western blotting, separated proteins are transferred to a membrane and probed.

Test [13] concerns the target Platelet-derived growth factor receptor alpha (Homo sapiens, UniProt P16234). Kind of test: Inhibition of PDGFRalpha using poly(Glu-Tyr)4:1 as substrate after 60 mins by ELISA. The essentials:
as §1

In test [14] the target is T2, Fibroblast growth factor receptor 1. Description: Inhibition of FGFR1 in human BxPC3 cells assessed as reduction of Erk1/2 phosphorylation after 12 hrs by Western blot analysis. The note with it: BXPC-3. Format: cell-based. The procedure, abridged:
as §2
Target sequence in this assay (P11362 22-822 limits assumed): as above

The target of test [15] is Fibroblast growth factor receptor 2 (Homo sapiens, UniProt P21802). Kind of test: Inhibition of FGFR2 using poly(Glu-Tyr)4:1 as substrate after 60 mins by ELISA. The procedure, abridged: as §1
Test [16] addresses T2, Fibroblast growth factor receptor 1. Kind of test: Inhibition of FGFR1 using poly(Glu-Tyr)4:1 as substrate after 60 mins by ELISA.
For a further test, the system named is T-24. Kind of test: Antiproliferative activity against human T24 cells expressing FGFR after 72 hrs by SRB assay. The note with it: T-24, 72 h. The format is functional, cell-based. The procedure, abridged: as §3
Test [17] deals with Vascular endothelial growth factor receptor 1 (Homo sapiens, UniProt P17948). Kind of test: Inhibition of VEGFR1 using poly(Glu-Tyr)4:1 as substrate measured after 60 mins by ELISA. The procedure, abridged: as §1

Vascular endothelial growth factor receptor 2, sequence (P35968 whole entry): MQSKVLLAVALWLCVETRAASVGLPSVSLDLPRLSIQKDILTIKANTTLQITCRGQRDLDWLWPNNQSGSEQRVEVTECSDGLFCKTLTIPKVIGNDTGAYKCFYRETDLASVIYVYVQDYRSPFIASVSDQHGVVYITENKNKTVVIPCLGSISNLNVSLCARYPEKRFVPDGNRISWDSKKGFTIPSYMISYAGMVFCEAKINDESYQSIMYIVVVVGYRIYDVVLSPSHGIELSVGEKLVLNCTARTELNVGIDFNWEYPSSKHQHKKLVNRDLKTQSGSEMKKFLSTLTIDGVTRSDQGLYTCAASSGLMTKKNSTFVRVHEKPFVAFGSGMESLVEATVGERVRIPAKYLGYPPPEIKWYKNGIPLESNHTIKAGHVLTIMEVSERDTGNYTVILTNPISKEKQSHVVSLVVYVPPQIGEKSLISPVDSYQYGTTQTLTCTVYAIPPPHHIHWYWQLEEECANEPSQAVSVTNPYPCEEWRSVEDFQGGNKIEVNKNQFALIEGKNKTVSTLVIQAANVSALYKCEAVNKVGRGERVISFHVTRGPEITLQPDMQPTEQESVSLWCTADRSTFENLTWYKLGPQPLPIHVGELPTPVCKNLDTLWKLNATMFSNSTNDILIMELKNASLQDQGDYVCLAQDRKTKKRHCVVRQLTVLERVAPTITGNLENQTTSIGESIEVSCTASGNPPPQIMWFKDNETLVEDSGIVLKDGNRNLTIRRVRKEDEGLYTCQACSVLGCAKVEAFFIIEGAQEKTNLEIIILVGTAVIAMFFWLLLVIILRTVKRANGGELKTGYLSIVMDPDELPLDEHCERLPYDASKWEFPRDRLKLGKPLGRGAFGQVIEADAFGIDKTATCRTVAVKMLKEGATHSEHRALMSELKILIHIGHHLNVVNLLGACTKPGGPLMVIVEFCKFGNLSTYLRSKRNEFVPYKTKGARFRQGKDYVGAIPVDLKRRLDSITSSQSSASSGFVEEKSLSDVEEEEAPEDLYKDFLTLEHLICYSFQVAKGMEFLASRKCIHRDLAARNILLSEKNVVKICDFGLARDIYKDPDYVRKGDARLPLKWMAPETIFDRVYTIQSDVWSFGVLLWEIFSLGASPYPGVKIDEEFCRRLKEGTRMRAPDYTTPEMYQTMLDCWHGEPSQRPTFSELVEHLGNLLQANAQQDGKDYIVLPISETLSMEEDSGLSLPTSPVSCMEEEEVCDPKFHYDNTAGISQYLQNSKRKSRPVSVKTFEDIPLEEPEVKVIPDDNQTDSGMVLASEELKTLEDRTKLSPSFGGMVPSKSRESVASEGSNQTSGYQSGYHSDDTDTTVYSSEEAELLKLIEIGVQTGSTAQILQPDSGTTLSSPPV
Proto-oncogene tyrosine-protein kinase receptor Ret, sequence (P07949 whole entry): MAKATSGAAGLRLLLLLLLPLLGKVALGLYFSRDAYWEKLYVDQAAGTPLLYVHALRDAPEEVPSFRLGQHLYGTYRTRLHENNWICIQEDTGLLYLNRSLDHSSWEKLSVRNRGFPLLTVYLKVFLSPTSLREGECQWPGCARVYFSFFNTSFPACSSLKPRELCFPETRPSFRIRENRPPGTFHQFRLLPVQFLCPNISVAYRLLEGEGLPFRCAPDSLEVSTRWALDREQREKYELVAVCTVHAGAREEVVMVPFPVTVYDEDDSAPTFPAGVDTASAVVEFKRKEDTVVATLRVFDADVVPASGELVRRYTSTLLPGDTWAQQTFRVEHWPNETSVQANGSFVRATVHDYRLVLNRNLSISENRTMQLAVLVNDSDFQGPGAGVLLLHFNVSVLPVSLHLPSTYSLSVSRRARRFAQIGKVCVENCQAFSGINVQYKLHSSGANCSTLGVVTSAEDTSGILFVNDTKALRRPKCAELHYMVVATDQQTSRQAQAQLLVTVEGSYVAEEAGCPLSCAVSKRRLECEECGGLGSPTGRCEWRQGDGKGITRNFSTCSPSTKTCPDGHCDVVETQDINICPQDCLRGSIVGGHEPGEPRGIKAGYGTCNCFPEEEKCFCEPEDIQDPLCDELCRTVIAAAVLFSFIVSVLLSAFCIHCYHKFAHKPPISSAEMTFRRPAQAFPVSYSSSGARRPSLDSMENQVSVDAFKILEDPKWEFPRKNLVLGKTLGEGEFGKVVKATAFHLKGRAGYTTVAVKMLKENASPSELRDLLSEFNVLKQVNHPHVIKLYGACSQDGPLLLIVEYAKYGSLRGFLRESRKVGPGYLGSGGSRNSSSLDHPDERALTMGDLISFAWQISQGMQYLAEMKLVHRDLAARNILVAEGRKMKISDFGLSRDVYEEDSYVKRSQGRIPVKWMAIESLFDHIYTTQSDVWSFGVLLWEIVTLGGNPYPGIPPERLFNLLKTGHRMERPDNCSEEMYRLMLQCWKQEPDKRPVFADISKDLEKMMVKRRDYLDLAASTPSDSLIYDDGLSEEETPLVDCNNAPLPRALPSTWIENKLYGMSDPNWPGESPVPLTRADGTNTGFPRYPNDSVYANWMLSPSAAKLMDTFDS
Ephrin type-A receptor 2, sequence (P29317 whole entry): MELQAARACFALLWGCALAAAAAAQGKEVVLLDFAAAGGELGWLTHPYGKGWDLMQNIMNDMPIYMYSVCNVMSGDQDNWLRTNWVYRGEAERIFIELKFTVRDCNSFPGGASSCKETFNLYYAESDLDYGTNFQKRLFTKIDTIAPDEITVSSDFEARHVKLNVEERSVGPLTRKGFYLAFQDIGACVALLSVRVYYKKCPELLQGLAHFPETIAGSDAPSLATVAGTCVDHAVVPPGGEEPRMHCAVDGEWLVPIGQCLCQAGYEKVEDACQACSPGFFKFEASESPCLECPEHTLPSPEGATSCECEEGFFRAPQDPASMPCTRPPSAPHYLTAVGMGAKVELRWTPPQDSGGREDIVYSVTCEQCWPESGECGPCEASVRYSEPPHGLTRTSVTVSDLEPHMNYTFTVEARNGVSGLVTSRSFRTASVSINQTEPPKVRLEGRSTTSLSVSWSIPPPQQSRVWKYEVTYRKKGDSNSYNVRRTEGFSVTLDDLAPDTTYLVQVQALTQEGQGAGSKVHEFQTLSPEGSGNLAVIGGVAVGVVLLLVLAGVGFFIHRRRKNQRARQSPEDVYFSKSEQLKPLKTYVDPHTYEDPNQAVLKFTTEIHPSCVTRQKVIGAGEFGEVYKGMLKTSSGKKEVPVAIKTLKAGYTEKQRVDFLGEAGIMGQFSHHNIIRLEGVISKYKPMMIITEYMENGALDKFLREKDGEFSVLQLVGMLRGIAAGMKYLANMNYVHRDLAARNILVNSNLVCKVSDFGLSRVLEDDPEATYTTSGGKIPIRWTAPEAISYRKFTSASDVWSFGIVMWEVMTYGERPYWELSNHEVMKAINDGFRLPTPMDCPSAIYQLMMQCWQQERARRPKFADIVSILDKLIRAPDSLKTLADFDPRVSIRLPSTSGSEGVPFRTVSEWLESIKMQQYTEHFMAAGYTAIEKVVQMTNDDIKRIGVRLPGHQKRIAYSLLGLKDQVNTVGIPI
Proto-oncogene tyrosine-protein kinase Src, sequence (P12931 2-536 limits assumed): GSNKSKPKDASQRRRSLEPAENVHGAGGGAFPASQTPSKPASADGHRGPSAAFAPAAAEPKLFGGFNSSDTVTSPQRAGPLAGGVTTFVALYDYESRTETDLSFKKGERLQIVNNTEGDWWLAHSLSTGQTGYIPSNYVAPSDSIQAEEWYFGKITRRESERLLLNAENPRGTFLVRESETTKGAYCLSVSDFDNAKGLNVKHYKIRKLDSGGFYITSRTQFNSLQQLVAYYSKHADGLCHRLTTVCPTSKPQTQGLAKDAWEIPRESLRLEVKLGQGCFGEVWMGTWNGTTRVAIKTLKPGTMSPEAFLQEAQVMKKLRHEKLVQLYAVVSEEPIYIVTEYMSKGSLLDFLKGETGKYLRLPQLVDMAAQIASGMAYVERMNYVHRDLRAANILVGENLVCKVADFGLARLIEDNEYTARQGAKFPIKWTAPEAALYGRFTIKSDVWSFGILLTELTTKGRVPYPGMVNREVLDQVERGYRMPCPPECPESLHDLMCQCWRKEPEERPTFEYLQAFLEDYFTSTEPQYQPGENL

As a reminder, the IC50 is the concentration that gives 50% inhibition. Low values mean higher potency, high ones lower potency. For the molecule `CCOC(=O)C1=C2C(=NC1=O)c1cccc3cccc2c13`, the IC50 (at Ephrin type-B receptor 2; in test [1]; in test [3]; in test [4]; in test [5]; against Ephrin type-A receptor 2) was > 10 µM throughout. Further, the IC50 in the test with BXPC-3 was 4.7 µM; in test [6] it was > 10 µM; in test [7] it was 4.6 µM; in [8], > 10 µM; in test [9], > 10 µM; in the test with WI-38, 6.2 µM. The half-inhibitory concentration (IC50) is > 10 µM in [10]; > 10 µM in [11]; > 10 µM in [13]; > 10 µM in [15]; 0.074 µM in test [16]; 2.9 µM in the test with T-24. Moreover, inhibition in [17] was half-maximal at 3.2 µM (IC50). Further, in test [2], the inhibition result was “Active”. In [12], the inhibition entry was “inactive”. Besides, the inhibition result in test [14] is “Dose-dependent effect”.
